bCat KO growth = beta-catenin-lacking colon tumor cell growth suppression; HCT116 beta-catenin knockout viability, CellTiter-Glo, 60 h; hits give low values; viability, % at 10 µM; 140,000 tested, 1.5% active; AID 818;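 active = viability at or under a set limit, the compound median less 4 SD, cut at about 6% in these data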;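 note: 0% = Hyamine 1622 control at 20 µM and 100% = untreated cell control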
HCT116 PTEN-null = growth suppressors of cells with PTEN tumor suppressor deletion; HCT116 PTEN-null viability, CellTiter-Glo, 60 h; hits give low values; viability, % at 10 µM; 140,000 tested, 1.2% active;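 active = viability at or below a set limit, 4 SD under the median of all tested compounds, cut at about 3.7% in these data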;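 note: PTEN knockout HCT116 line with beta catenin targeted HCT116 as companion control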
H69AR growth 86K = growth inhibitors of human H69AR lung tumor cells; H69AR lung tumor viability, ATP luminescence, 72 h; hits give low values; viability, % at 10 µM; 85,000 tested, 6% active; AID 598;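 active = viability at or below 40%; inactive = viability above 40%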;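 note: multidrug resistant small cell line overexpressing MRP-1 efflux transporter; 100% = mean luminescence of untreated control wells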
HUVEC inhibit = human endothelial cell proliferation inhibition; 86,000 tested, 1.1% active; viability, % at 10 µM (by protocol); AID 648; HUVEC proliferation, CellTiter-Glo luminescence, 72 h; hits give low values;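 active = viability at or below 30%; inactive = viability above 30%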;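 note: 100% = median luminescence of DMSO-only cell control wells on each plate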
Fibroblast inh = blocks proliferation of human lung fibroblasts; LL 47 human lung fibroblast viability, ATP luminescence; hits give low values; viability, % at 10 µM; 85,000 tested, 1.1% active; AID 719;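 active = viability at or below 50% in the single dose screen; inactive = viability above 50%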;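 note: compound exposure lasted 72 h before the ATP readout; 100% = median luminescence of untreated cell-only wells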
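Benchmarks: Cell-only wells, no compound | Test system: LL 47 human lung fibroblasts, passage 12 or lower | Input: 1,150 cells/well | Measured by: CellTiter-Glo luminescence measuring cellular ATP | Medium: IMEM, 15% FBS supplement | Schedule: Overnight attachment after seeding, then 72 h compound exposure at 37 °C | Doses: Compound addition at 0.1% DMSO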
Starred values were filed as active, the others as inactive; · = not tested or not shown. The sample as a whole holds a higher share of hits than the screen did.

SMILES	bCat KO growth	HCT116 PTEN-null	H69AR growth 86K	HUVEC inhibit	Fibroblast inh
Cc1c(C(=O)OCC(C)C)[nH]c2c1C(=O)CC(c1ccco1)C2 (configuration not stated)	6.8	13.3	16.7*	43.9	51.2
O=C(Nc1nc2ccc(S(=O)(=O)N3CCCC3)cc2s1)c1cccs1	90.1	91.0	36.4*	59.4	89.4
COc1ccc(OCc2nnc3n2N=C(c2ccc(C)cc2)CS3)cc1	94.7	86.8	94.6	87.7	90.6
COc1cc2c3nnc(-c4ccc(F)cc4)c-3cn(Cc3ccc(F)cc3)c2cc1OC	0.7*	0.8*	-0.4*	2.6*	10.2*
CC(=O)Nc1ccc(S(=O)(=O)Oc2ccc(C=O)cc2)cc1	95.3	90.9	·	·	·
COc1ccc(OCC(O)Cn2cnc(-c3ccc(Br)cc3)c2)cc1 (configuration not stated)	84.8	96.6	39.0*	83.8	99.2
COc1ccc(COc2ccccc2C(=O)Nc2ccccn2)cc1[N+](=O)[O-]	89.8	97.0	·	·	·
CCC1Oc2ccc(C)cc2N(CC(=O)N(Cc2ccncc2)Cc2ccco2)C1=O (configuration not stated)	72.2	75.3	34.4*	95.6	120.9
CCc1cc(=O)oc2cc3occ(C)c3cc12	78.0	86.8	·	·	·
C=CCOC(=O)c1[nH]c2c(c1C)C(=O)CC(c1ccco1)C2 (configuration not stated)	12.7	14.8	30.0*	46.2	54.9
Cc1ccc(C)c2[nH]c(=O)c(CN(CCN3CCCC3)C(=O)Nc3cccc(Cl)c3)cc12	3.0*	1.8*	0.6*	20.5*	27.9*
O=c1cc(/N=C/c2coc3c(ccc4ccccc43)c2=O)[nH]c(=S)[nH]1	93.2	95.0	·	·	·
CCOC(=O)CSc1nnc(-c2ccccc2NC(=O)c2ccccc2)o1	97.9	111.5	87.8	85.6	93.4
CCCN1C(=O)C(O)(CC(=O)c2ccc3c(c2)OCCO3)c2ccccc21 (configuration not stated)	31.3	41.4	17.4*	95.9	95.4
CCN(CC)CCCNC(=O)c1cc(-c2ccc(Cl)c(Cl)c2)on1	2.0*	2.4*	·	·	·
CCC(Sc1nc2sc(C(=O)OC)c(C)c2c(=O)n1N)C(=O)N(CC)CC (configuration not stated)	52.9	20.7	18.8*	87.0	96.4
C/C(=N\NC(=O)c1nn(C)c(C)c1Br)c1ccc(NC(=O)c2ccccc2F)cc1	97.2	97.0	·	·	·
CCC(=O)Nc1ccc(C(=O)NNC(=O)COc2cc(C)ccc2C)cc1	97.2	113.4	·	·	·
COc1cc(/C=C2/C(=N)N3C=CSC3=NC2=O)ccc1OCCCOc1cc(C)ccc1C	86.9	74.4	19.1*	15.2*	70.2
C=C(C)COc1ccc(-c2[nH]ncc2Oc2cccc(OC)c2)c(O)c1	16.8	23.7	1.3*	5.2*	54.7
COC(=O)c1ccc(-c2nc3ccccc3[nH]2)cc1	68.0	66.5	·	·	·
O=C(CCC1CCCC1)N1CCN(C2CCCC2)CC1	91.7	95.8	87.7	94.3	87.0
COc1ccccc1NC(=S)N(Cc1ccco1)Cc1cc2cc(C)ccc2[nH]c1=O	66.3	57.8	·	·	·
c1ccc(C2c3c(ccc4ccccc34)Oc3ncn4nc(-c5ccco5)nc4c32)cc1 (configuration not stated)	69.0	67.0	·	·	·
Cc1ccc(C(C)C)c(OCc2ccc(C(=O)N/N=C/c3ccc(O)c(O)c3)cc2)c1	28.1	23.0	·	·	·
SMILES	bCat KO growth	HCT116 PTEN-null	H69AR growth 86K	HUVEC inhibit	Fibroblast inh
O=c1[nH]c2c(cc1CNCCN1CCOCC1)c(-c1cccc(F)c1)nn2-c1ccccc1	·	·	45.1	31.9	90.8
COc1ccc(/C=C2/C(=O)N(c3nc4ccccc4s3)N=C2CSc2ccc(Cl)cc2)cc1	96.7	92.8	·	·	·
CN(C)S(=O)(=O)c1ccc2nc(NC(=O)c3cccs3)sc2c1	87.8	90.2	29.4*	78.8	110.3
COc1ccc(C2CC(c3ccc(Cl)c(Cl)c3)Nc3nc(N)nn32)cc1 (configuration not stated)	74.0	77.0	34.0*	84.1	94.0
Cc1cc(C)c(-n2c(C)cc(/C=C3/NC(=O)NC3=O)c2C)c(C)c1	72.4	55.0	17.1*	74.4	90.2
CCn1ncc([N+](=O)[O-])c1C(=O)Nc1ccc(C(=O)N2CCCCC2)cc1	94.3	88.3	·	·	·
O=C1C(Cl)=C(Nc2ccccc2)C(=O)c2ccccc21	1.1*	1.0*	·	·	·
CC1CCCN(CCOCCOc2ccc(Cl)cc2Br)C1 (configuration not stated)	5.3*	8.4	·	·	·
S=C(Nc1ccc(N2CCOCC2)cc1)Nc1ccc2nc(-c3ccco3)c(-c3ccco3)nc2c1	67.9	77.3	32.7*	53.5	113.1
O=C(N/N=C/c1ccc([N+](=O)[O-])s1)c1ccccc1Br	1.9*	1.8*	15.7*	62.0	63.0
